Experiment [1] concerns SF-268. Description: Cytotoxicity against human SF268 cells by SRB assay. Type of experiment: functional. The gist of the method: (§1)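 Tested at the Japanese Foundation for Cancer Research panel of 39 human cancer cell lines. Five concentrations per compound, spanning 10^-10 to 10^-6 M or 10^-8 to 10^-4 M. Growth measured by sulforhodamine B colorimetry. GI50 is the concentration giving 50% growth inhibition relative to control.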

Experiment [2] concerns U-251. As to the kind of experiment: Cytotoxicity against human U251 cells by SRB assay. Type of experiment: functional. The gist of the method:
as §1
A general note: In SRB staining, fixed cells bind dye roughly in proportion to their protein.

Experiment [3] concerns MDA-MB-231. As to the kind of experiment: Cytotoxicity against human MDA-MB-231 cells by SRB assay. Type of experiment: functional. The gist of the method: as §1
Experiment [4] is described as follows: Cytotoxicity against human HBC5 cells by SRB assay. The experiment is classed as functional. The gist of the method: as §1
Experiment [5] deals with MCF7. As to the kind of experiment: Cytotoxicity against human MCF7 cells by SRB assay. The experiment is classed as functional. The gist of the method:
as §1

The nature of experiment [6]: Cytotoxicity against human BSY1 cells by SRB assay. The experiment is classed as functional. The following applies: BSY-1. The gist of the method: as §1
Experiment [7] is described as follows: Cytotoxicity against human HBC4 cells by SRB assay. The experiment is classed as functional. The gist of the method: as §1
Experiment [8] has as its target T1, Histone deacetylase 1 (Homo sapiens, UniProt Q13547). Description: Ratio of FK228 IC50 to compound IC50 for human HDAC1 expressed in human 293T cells. The experiment is classed as cell-based. The gist of the method:
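FLAG-tagged human HDAC1 was expressed transiently in 293T cells (pcDNA3-HDAC1), immunoprecipitated with anti-FLAG M2 and eluted with FLAG peptide. Enzyme was incubated with 2 mM stock Ac-KGLGK(Ac)-MCA in 20 mM Tris-HCl pH 8.0, 150 mM NaCl, 10% glycerol, 100 μM DTT, for 30 min at 37 °C. Trypsin then released AMC, read by fluorescence. IC50 is the mean of ≥3 dose-response curves; FK228 reference run alongside.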

Experiment [9] can be described thus: Selectivity index, ratio of IC50 for mouse HDAC6 to IC50 for human HDAC1. In a few lines:
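Ratio of HDAC6 IC50 to HDAC1 IC50. Both enzymes were FLAG-immunopurified from transfected 293T cells: human HDAC1 and mouse HDAC6. Each was assayed on Ac-KGLGK(Ac)-MCA with 100 µM DTT at 37 °C for 30 min, developed with trypsin, and AMC read by fluorescence. IC50s are means of ≥3 curves.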

For experiment [10], the target named is T2, Protein deacetylase HDAC6 (Mus musculus, UniProt Q9Z2V5).
T2 sequence (Q9Z2V5 whole entry): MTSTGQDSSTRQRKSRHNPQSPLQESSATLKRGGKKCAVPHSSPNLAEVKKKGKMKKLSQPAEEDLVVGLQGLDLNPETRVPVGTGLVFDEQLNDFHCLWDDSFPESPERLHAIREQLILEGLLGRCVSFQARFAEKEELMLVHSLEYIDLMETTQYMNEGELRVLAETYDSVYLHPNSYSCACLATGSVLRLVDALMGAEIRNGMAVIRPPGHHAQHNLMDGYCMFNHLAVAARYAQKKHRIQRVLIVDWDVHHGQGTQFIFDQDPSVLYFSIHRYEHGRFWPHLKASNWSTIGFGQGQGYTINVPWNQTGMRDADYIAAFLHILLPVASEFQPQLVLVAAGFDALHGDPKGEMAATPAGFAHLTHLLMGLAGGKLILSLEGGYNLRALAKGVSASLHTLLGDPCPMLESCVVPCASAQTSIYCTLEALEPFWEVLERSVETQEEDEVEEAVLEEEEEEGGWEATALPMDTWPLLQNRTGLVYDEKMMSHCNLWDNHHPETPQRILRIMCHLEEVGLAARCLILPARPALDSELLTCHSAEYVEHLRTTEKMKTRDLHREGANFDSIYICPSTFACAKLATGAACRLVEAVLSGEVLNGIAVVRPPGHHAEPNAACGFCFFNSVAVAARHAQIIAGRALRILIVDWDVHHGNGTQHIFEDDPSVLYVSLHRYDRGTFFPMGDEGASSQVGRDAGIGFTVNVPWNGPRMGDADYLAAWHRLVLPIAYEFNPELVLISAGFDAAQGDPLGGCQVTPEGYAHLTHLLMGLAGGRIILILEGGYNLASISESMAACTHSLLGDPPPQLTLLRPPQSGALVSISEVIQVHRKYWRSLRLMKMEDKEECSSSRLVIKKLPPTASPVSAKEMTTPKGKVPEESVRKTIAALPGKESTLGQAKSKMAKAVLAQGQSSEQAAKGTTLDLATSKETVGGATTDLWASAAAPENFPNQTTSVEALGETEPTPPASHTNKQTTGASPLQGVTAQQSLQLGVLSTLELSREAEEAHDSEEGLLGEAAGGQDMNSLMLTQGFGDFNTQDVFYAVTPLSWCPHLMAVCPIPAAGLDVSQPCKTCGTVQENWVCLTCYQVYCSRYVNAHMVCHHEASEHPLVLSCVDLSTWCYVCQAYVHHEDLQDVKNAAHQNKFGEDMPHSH
As to the kind of experiment: Inhibition of mouse HDAC6 expressed in human 293T cells using Ac-KGLGK(Ac)-MCA as substrate after 30 mins by fluorescence assay. Type of experiment: cell-based.

The target of experiment [11] is T1, Histone deacetylase 1. As to the kind of experiment: Inhibition of human HDAC1 expressed in human 293T cells using Ac-KGLGK(Ac)-MCA as substrate after 30 mins by fluorescence assay.
The test system of experiment [12] is PC-3. As to the kind of experiment: Cytotoxicity against human PC3 cells by SRB assay. The experiment is classed as functional. The gist of the method:
as §1

Experiment [13] concerns DU-145. Description: Cytotoxicity against human DU145 cells by SRB assay. Type of experiment: functional. In a few lines:
as §1

The nature of experiment [14]: Cytotoxicity against human MKN45 cells by SRB assay. The following applies: MKN-45. Type of experiment: functional. The gist of the method: as §1
A short description of experiment [15]: Cytotoxicity against human MKN74 cells by SRB assay. Type of experiment: functional. The following applies: MKN-74. The gist of the method:
as §1

A short description of experiment [16]: Cytotoxicity against human MKN7 cells by SRB assay. Type of experiment: functional. The following applies: MKN-7. The gist of the method:
as §1

A short description of experiment [17]: Cytotoxicity against human MKN28 cells by SRB assay. The following applies: MKN-28. The experiment is classed as functional. The gist of the method: as §1
The nature of experiment [18]: Cytotoxicity against human MKN1 cells by SRB assay. The experiment is classed as functional. The following applies: MKN-1. The gist of the method:
as §1

Experiment [19] deals with St-4. Description: Cytotoxicity against human St-4 cells by SRB assay. Type of experiment: functional. In a few lines:
as §1

The test system of experiment [20] is ACHN. As to the kind of experiment: Cytotoxicity against human ACHN cells by SRB assay. Type of experiment: functional. The gist of the method: as §1
Experiment [21] in a line: Cytotoxicity against human RXF631L cells by SRB assay. The following applies: RXF 631. The experiment is classed as functional. In a few lines:
as §1

Experiment [22] deals with SK-OV-3. As to the kind of experiment: Cytotoxicity against human SKOV3 cells by SRB assay. The experiment is classed as functional. The gist of the method:
as §1

Experiment [23] has as its system OVCAR-8. Description: Cytotoxicity against human OVCAR8 cells by SRB assay. The experiment is classed as functional. In a few lines: as §1
Experiment [24] can be described thus: Cytotoxicity against human OVCAR5 cells by SRB assay. The following applies: OVCAR-5. Type of experiment: functional. The gist of the method:
as §1

Experiment [25] can be described thus: Cytotoxicity against human OVCAR4 cells by SRB assay. Type of experiment: functional. The following applies: OVCAR-4. The gist of the method: as §1
Experiment [26] has as its system OVCAR-3. Description: Cytotoxicity against human OVCAR3 cells by SRB assay. Type of experiment: functional. The gist of the method:
as §1

Experiment [27] concerns LOX IMVI. Description: Cytotoxicity against human LOXIMVI cells by SRB assay. The experiment is classed as functional. In a few lines: as §1
The nature of experiment [28]: Cytotoxicity against human DMS273 cells by SRB assay. Type of experiment: functional. The following applies: DMS-273. The gist of the method:
as §1

Experiment [29] can be described thus: Cytotoxicity against human DMS114 cells by SRB assay. The following applies: DMS-114. Type of experiment: functional. In a few lines: as §1
The test system of experiment [30] is NCI-H460. Description: Cytotoxicity against human NCI-H460 cells by SRB assay. The experiment is classed as functional. In a few lines: as §1
In experiment [31] the test system is A549. Description: Cytotoxicity against human A549 cells by SRB assay. Type of experiment: functional. In a few lines:
as §1

For experiment [32], the system named is NCI-H226. As to the kind of experiment: Cytotoxicity against human NCI-H226 cells by SRB assay. Type of experiment: functional. In a few lines:
as §1

Experiment [33] relates to NCI-H522. Description: Cytotoxicity against human NCI-H522 cells by SRB assay. Type of experiment: functional. In a few lines: as §1
Experiment [34] relates to NCI-H23. As to the kind of experiment: Cytotoxicity against human NCI-H23 cells by SRB assay. Type of experiment: functional. In a few lines:
as §1

Experiment [35] concerns HCT-116. As to the kind of experiment: Cytotoxicity against human HCT116 cells by SRB assay. Type of experiment: functional. In a few lines: as §1
For experiment [36], the system named is HCT-15. As to the kind of experiment: Cytotoxicity against human HCT15 cells by SRB assay. Type of experiment: functional. In a few lines:
as §1

The test system of experiment [37] is HT-29. As to the kind of experiment: Cytotoxicity against human HT-29 cells by SRB assay. Type of experiment: functional. In a few lines:
as §1

Experiment [38] relates to KM12. As to the kind of experiment: Cytotoxicity against human KM12 cells by SRB assay. Type of experiment: functional. In a few lines: as §1
Experiment [39] in a line: Cytotoxicity against human SNB78 cells by SRB assay. Type of experiment: functional. The following applies: SNB-78. The gist of the method:
as §1

Experiment [40] relates to HCC 2998. Description: Cytotoxicity against human HCC2998 cells by SRB assay. The experiment is classed as functional. In a few lines: as §1
Experiment [41] relates to SNB-75. Description: Cytotoxicity against human SNB75 cells by SRB assay. The experiment is classed as functional. The gist of the method: as §1
In experiment [42] the test system is SF-295. As to the kind of experiment: Cytotoxicity against human SF295 cells by SRB assay. The experiment is classed as functional. The gist of the method: as §1
Experiment [43] deals with SF-539. As to the kind of experiment: Cytotoxicity against human SF539 cells by SRB assay. The experiment is classed as functional. In a few lines: as §1

Drawing on ChEMBL document CHEMBL3124849, “Total synthesis of burkholdacs A and B and 5,6,20-tri-epi-burkholdac A: HDAC inhibition and antiproliferative activity” (Eur J Med Chem, 2014), this text covers GI50, Ratio IC50 and IC50 for 2 compounds.

T1 sequence (Q13547 whole entry): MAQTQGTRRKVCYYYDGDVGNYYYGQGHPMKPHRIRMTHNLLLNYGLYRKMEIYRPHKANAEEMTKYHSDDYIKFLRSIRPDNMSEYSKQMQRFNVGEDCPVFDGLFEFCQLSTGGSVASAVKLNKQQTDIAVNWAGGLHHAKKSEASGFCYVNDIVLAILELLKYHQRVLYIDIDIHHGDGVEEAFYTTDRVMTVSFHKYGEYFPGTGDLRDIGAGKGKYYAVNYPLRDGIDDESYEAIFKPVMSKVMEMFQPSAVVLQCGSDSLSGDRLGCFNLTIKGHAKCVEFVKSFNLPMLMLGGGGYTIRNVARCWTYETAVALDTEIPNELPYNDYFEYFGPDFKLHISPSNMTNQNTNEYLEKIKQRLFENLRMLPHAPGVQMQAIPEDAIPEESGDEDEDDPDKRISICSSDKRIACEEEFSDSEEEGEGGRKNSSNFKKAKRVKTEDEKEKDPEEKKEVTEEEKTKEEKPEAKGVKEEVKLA

By GI50 is commonly meant the concentration at which growth is held to half of that of the control. Usually IC50 stands for the concentration needed to halve the response being measured. Low values mean inhibition by little substance, high ones a need for much substance. With `CC[C@H](C)[C@H]1NC(=O)[C@H]2CSSCC/C=C/[C@H](CC(=O)N[C@H](CCSC)C(=O)N2)OC(=O)C[C@@H]1O` [THAILANDEPSIN A], the GI50 stood at 4.1 nM in experiment [1]; 4.4 nM in experiment [2]; 2.6 nM in experiment [3]; 2.3 nM in [4]; 2.8 nM in experiment [5]; 5 nM in experiment [6]. The GI50 in experiment [7] is 3.8 nM; in experiment [12], 8.3 nM; in experiment [13] it was 3.1 nM; in experiment [14] it was 14 nM; in experiment [15] it was 2.9 nM; in [16] it was 10 nM. Further, the GI50 is 16 nM in [17]; 2.5 nM in [18]; 1.1 nM in experiment [19]; 6.6 nM in [20]; 2.3 nM in experiment [21]; 1.9 nM in [22]. The GI50 came to 0.72 nM in experiment [23]; 1.6 nM in experiment [24]; 5 nM in [25]; 2.8 nM in experiment [26]; 2.5 nM in [27]; 2.7 nM in [28]. Besides, the GI50 in experiment [29] came to 3.2 nM; in experiment [30], 0.53 nM; in [31], 0.85 nM; in experiment [32], 2.7 nM; in experiment [33], 0.42 nM; in experiment [34], 3.3 nM. Also, the concentration for 50% growth inhibition (GI50) in experiment [35] came to 0.51 nM; in experiment [36] it was 100 nM; in experiment [37], 0.74 nM; in experiment [38], 3.6 nM; in experiment [39] it was 11 nM; in [40] it was 2.6 nM. The GI50 in experiment [41] came out at 1.4 nM; in experiment [42] it was 2.3 nM; in experiment [43], 0.7 nM. Also, the results for the Ratio IC50 in [8] and in experiment [9] were 3 and 992, respectively. Further, the IC50 in [10] was determined as 992 nM; in [11], 1 nM.

For `CC(C)[C@H]1NC(=O)[C@H]2CSSCC/C=C/[C@H](CC(=O)N[C@H](C)C(=O)N2)OC(=O)C[C@@H]1O`, the Ratio IC50 in [9] was found to be 485.
